Assay results reported in ChEMBL document CHEMBL1156470, “Inhibition of the activation of multiple serine proteases with a cathepsin C inhibitor requires sustained exposure to prevent pro-enzyme processing” (J Biol Chem, 2007).
Activity calls are given as the source filed them. No cut-off for these calls is given here.

Tests used:
U-937 = experiment: Effect on neutrophil elastase protein expression in human U937 cells at 30 uM after 7 days by Western blot; assay type: functional, cell-based
Myeloblastin = molecular target: T1, Myeloblastin (Homo sapiens, UniProt P24158); experiment: Inhibition of proteinase-3 in human U937 cells; assay type: cell-based, U-937
T1 sequence (P24158 whole entry): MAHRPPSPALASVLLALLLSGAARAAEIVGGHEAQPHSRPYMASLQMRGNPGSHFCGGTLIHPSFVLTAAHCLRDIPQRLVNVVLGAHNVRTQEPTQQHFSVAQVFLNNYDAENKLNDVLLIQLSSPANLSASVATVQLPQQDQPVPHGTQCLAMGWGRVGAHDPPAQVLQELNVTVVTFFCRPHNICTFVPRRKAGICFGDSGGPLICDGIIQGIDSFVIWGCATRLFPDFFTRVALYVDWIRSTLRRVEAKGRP

[1] = molecular target: T2, Cathepsin G (Mus musculus) (UniProt P28293); experiment: Inhibition of cathepsin G activity in beta-estradiol differentiated mouse EcoM-G cells at 10 uM after 24 hrs in the absence of estradiol; assay type: cell-based
T2 sequence (whole entry): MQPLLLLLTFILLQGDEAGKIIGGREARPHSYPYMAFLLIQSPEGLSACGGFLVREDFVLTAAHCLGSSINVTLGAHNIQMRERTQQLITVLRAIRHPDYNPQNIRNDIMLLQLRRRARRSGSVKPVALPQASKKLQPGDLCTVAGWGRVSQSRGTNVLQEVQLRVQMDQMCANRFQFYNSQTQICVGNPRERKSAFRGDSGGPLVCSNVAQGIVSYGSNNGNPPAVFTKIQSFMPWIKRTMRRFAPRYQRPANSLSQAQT
Summary of the method: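 EcoM-G cells seeded without β-estradiol to differentiate. 10 μM compound or vehicle added 24 h after estrogen removal, and aliquots taken over time up to 3 days. CG activity in extracts measured with 1 mM Suc-Ala-Ala-Pro-Phe-pNA, absorbance at 405 nm over 5 min, in 100 mM Tris pH 7.5, 1 M NaCl.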

[2] = molecular target: T3, Neutrophil elastase (Mus musculus) (UniProt Q3UP87); details: EcoM-G, 1 uM
T3 sequence (whole entry): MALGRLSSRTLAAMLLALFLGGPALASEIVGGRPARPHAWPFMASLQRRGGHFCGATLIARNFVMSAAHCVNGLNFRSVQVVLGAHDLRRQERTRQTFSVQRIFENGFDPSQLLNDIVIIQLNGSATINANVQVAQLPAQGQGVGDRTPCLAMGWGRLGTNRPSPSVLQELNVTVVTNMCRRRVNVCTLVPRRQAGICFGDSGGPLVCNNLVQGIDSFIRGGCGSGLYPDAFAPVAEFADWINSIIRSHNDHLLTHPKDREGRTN

Cathepsin B = Cathepsin B (Homo sapiens, UniProt P07858); experiment: Inhibition of human recombinant cathepsin B after 10 mins
Neutrophil elastase [3] = molecular target: T4, Neutrophil elastase (Homo sapiens, UniProt P08246); experiment: Blockade of neutrophil elastase processing in human U937 cells after 7 days by fluorogenic substrate cleavage assay; assay type: cell-based, U-937
T4 sequence (P08246 whole entry): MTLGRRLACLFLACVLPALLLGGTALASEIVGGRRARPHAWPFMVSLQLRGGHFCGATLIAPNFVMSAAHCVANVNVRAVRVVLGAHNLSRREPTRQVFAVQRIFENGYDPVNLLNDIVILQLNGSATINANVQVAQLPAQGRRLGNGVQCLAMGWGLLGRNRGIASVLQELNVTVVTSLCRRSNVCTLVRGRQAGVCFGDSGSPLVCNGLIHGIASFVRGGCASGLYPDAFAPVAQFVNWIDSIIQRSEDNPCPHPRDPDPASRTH
Summary of the method: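 U937 seeded at 1×10^5 cells/ml with vehicle or inhibitor, passaged and diluted 10-fold into fresh medium with compound on days 3 and 5, harvested day 7. Cells washed and lysed in 20 mM Tris pH 7.5, 100 mM NaCl, 0.2% NP-40. NE rate measured with 400 μM MeOSuc-AAPV-AMC (ex 370/em 450 nm, 10 min). % inhibition vs vehicle, four wells per point.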

Dipeptidyl peptidase 1 = Dipeptidyl peptidase 1 (Homo sapiens, UniProt P53634); experiment: Inhibition of human recombinant cathepsin C after 10 mins
Summary of the method: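 Recombinant human cathepsin C at 1 nM in 25 mM MES pH 6.0, 50 mM NaCl, 5 mM DTT, with 50 μM Gly-Arg-AMC (twice Km). Enzyme preincubated with inhibitor 10 min, then substrate added, at room temperature. Fluorogenic AMC release.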

Pro-cathepsin H = molecular target: T5, Pro-cathepsin H (Homo sapiens, UniProt P09668); experiment: Inhibition of human recombinant cathepsin H after 10 mins
T5 sequence (P09668 whole entry): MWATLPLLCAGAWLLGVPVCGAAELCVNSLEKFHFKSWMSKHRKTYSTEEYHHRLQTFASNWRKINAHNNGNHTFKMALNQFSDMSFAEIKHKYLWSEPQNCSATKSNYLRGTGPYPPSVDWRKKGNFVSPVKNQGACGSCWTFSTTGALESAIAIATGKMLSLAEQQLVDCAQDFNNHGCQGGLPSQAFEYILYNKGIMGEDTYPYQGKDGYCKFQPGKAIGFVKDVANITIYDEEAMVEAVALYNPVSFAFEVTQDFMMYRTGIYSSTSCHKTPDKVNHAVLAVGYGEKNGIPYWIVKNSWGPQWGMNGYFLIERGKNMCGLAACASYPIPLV

U-937 (Homo sapiens) = experiment: Effect on neutrophil elastase protein expression in human U937 cells at 30 uM after 7 days by Western blot
Cathepsin S = Cathepsin S (Homo sapiens, UniProt P25774); experiment: Inhibition of human recombinant cathepsin S after 10 mins
Neutrophil elastase [4] = molecular target: T6, Neutrophil elastase (Mus musculus, UniProt Q3UP87); experiment: Inhibition of neutrophil elastase activation in beta-estradiol differentiated mouse EcoM-G cells after 24 hrs; assay type: cell-based
T6 sequence (Q3UP87 whole entry): T3 sequence (whole entry)
Summary of the method: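 EcoM-G cells (cultures <3 months old) washed and seeded at 0.5×10^6 cells/ml without β-estradiol. After 24 h, compound added in Me₂SO (final 0.5%), then cells differentiated a further 24 h, harvested and lysed. NE assayed with 400 μM MeOSuc-AAPV-AMC, CG with 1 mM Suc-AAPF-pNA (405 nm, 5 min), Pr-3 with 10 μM internally quenched substrate (ex 328/em 393 nm), all from the same lysates. IC50 from four-parameter Hill fit.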

Procathepsin L = Procathepsin L (Homo sapiens, UniProt P07711); experiment: Inhibition of human recombinant cathepsin L after 10 mins
Cathepsin G = molecular target: T7, Cathepsin G (Homo sapiens, UniProt P08311); experiment: Inhibition of cathepsin G in human U937 cells; assay type: cell-based, U-937
T7 sequence (P08311 whole entry): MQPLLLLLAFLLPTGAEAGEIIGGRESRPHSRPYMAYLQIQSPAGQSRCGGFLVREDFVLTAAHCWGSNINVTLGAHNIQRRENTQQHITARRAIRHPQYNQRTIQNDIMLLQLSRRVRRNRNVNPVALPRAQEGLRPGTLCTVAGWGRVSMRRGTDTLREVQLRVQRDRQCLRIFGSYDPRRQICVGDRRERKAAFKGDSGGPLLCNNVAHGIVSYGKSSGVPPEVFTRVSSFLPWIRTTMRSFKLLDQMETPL

[5] = molecular target: T8, Neutrophil elastase (Homo sapiens) (UniProt P08246); details: U-937, 1 uM
T8 sequence (whole entry): T4 sequence (P08246 whole entry)

Sequence of Dipeptidyl peptidase 1 (P53634 25-134 limits assumed): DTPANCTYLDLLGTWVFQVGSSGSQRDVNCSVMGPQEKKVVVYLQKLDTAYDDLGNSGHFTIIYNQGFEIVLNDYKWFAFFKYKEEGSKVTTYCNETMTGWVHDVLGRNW
Sequence of Dipeptidyl peptidase 1 (P53634 231-394 limits assumed): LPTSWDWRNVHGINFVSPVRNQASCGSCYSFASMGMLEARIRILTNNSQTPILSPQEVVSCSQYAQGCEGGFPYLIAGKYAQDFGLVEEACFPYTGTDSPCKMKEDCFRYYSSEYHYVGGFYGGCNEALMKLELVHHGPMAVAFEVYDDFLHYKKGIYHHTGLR
Sequence of Dipeptidyl peptidase 1 (P53634 395-463 limits assumed): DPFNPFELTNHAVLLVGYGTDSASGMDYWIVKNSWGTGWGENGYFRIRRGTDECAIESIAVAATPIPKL
Sequence of Procathepsin L (P07711 whole entry): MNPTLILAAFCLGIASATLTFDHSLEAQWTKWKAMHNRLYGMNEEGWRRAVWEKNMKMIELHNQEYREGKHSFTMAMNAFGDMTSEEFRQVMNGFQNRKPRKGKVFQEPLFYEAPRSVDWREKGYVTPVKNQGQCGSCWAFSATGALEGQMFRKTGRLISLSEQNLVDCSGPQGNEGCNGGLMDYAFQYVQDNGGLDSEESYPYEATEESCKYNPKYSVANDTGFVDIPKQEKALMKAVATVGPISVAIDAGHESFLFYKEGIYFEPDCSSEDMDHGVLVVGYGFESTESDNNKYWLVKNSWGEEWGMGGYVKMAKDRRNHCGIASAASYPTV
Sequence of Cathepsin S (P25774 whole entry): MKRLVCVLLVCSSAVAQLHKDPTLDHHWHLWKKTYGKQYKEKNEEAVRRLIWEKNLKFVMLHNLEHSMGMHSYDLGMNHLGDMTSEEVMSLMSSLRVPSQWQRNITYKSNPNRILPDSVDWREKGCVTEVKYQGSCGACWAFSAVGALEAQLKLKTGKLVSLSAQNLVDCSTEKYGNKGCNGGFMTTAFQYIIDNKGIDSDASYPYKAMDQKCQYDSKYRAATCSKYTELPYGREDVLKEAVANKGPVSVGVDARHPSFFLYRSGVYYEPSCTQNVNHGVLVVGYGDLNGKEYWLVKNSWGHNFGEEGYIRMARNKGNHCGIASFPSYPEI

IC50 (Myeloblastin): > 50 µM
Activity [1]: Active
inhibition [2]: 80%
IC50 (Cathepsin B): > 50 µM
IC50 (Neutrophil elastase [3]): 0.22 µM
IC50 (Dipeptidyl peptidase 1): 0.014 µM
IC50 (Pro-cathepsin H): > 50 µM
IC50 (Cathepsin S): 5.9 µM
IC50 (Neutrophil elastase [4]): 0.16 µM
IC50 (Procathepsin L): 5.4 µM
IC50 (Cathepsin G): > 50 µM
inhibition [5]: > 90%
SMILES: N#C[C@@]1(NC(=O)[C@@H](N)Cc2cccs2)C[C@@H]1c1ccccc1.O=C(O)C(F)(F)F
Activity (U-937): inactive
Activity (U-937 (Homo sapiens)): inactive
